Active and inactive are the calls of the source. The rule behind the calls is not given here. Where a SMILES comes first, the peptide text is derived from it. Bridges are numbered along the chain shown (N, C = ends).
What was measured:
Furin [1] = molecular target: T1, Furin (Homo sapiens, UniProt P09958); assay: Inhibition of recombinant soluble human furin using pyroGlu-Arg-Thr-Lys-Arg-methyl-coumaryl-7-amide as substrate measured after 1 hr
Method in brief: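 Soluble human recombinant furin was tested in a competitive kinetic assay. Ki is reported as the mean ± SD of at least two independent experiments.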

[2] = Half life in CD1 mouse plasma by LC-MS/MS analysis; assay type: ADME, cell-free; conditions: for half-life: CD1, mouse
Method in brief: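 Peptide incubated ex vivo in mouse plasma at 37 °C and sampled at several time points, using the ng/mL concentration range. Intact peptide quantified by high-resolution mass spectrometry and expressed as percentage remaining; t1/2 derived from the time course. Each time point run in triplicate; mean and mean ± SD reported.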

[3] = molecular target: T2, Proprotein convertase subtilisin/kexin type 7 (Homo sapiens) (UniProt Q16549); assay: Inhibition of recombinant soluble human PC7 using pyroGlu-Arg-Thr-Lys-Arg-methyl-coumaryl-7-amide as substrate measured after 1 hr
T2 sequence (whole entry): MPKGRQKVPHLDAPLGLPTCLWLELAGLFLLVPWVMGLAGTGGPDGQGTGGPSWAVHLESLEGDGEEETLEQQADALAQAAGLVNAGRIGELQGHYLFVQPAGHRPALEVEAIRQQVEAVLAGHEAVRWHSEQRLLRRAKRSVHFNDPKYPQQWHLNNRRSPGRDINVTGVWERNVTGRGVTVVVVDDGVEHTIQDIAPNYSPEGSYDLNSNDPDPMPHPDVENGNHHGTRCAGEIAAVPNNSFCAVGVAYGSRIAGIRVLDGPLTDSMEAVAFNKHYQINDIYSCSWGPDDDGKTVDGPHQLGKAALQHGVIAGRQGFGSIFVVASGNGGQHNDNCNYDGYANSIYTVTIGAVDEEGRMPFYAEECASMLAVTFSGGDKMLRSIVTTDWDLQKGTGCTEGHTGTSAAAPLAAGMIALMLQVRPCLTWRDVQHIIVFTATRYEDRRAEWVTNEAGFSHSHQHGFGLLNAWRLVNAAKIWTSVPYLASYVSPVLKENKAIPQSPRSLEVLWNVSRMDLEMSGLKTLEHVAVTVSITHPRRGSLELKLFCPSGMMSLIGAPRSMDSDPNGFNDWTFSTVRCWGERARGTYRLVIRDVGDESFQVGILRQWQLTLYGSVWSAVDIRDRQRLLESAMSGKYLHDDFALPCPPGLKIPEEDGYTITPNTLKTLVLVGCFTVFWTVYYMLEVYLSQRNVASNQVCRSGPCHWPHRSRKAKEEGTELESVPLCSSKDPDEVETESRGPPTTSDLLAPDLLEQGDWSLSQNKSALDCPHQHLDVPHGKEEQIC

[4] = molecular target: Proprotein convertase subtilisin/kexin type 5 (Homo sapiens) (UniProt Q92824); assay: Inhibition of recombinant soluble human PC5 using pyroGlu-Arg-Thr-Lys-Arg-methyl-coumaryl-7-amide as substrate measured after 1 hr
[5] = molecular target: T3, Proprotein convertase subtilisin/kexin type 6 (Homo sapiens) (UniProt P29122); assay: Inhibition of recombinant soluble human PACE4 using pyroGlu-Arg-Thr-Lys-Arg-methyl-coumaryl-7-amide as substrate measured after 1 hr
T3 sequence (whole entry): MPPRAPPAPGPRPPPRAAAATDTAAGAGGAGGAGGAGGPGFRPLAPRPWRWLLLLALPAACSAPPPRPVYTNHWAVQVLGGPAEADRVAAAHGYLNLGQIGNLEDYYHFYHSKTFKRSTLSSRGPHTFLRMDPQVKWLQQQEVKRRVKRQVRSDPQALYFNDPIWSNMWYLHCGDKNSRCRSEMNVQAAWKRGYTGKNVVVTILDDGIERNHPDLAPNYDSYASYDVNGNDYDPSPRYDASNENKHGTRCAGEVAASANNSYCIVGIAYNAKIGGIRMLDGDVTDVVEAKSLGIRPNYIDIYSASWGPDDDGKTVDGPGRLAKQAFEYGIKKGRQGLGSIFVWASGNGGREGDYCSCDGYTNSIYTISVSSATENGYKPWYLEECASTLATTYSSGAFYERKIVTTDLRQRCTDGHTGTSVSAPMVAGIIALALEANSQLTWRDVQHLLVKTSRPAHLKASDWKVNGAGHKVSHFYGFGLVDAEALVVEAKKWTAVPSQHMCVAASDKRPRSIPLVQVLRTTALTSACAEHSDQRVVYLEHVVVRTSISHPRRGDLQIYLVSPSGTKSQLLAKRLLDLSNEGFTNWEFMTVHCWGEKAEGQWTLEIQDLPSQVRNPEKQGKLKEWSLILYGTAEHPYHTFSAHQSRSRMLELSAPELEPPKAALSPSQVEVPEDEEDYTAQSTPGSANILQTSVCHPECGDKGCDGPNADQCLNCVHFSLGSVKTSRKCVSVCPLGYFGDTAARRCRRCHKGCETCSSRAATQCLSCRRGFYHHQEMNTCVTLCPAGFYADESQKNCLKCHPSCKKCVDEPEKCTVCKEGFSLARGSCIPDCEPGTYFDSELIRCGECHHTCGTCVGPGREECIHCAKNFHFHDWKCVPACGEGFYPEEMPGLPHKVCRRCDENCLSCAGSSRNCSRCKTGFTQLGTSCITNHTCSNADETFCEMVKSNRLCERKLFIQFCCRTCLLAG

Furin [6] = molecular target: T1, Furin; assay: Potency index, ratio of CF1 Ki to test compound Ki for recombinant soluble human furin using pyroGlu-Arg-Thr-Lys-Arg-methyl-coumaryl-7-amide as substrate measured after 1 hr

T1 sequence (P09958 whole entry): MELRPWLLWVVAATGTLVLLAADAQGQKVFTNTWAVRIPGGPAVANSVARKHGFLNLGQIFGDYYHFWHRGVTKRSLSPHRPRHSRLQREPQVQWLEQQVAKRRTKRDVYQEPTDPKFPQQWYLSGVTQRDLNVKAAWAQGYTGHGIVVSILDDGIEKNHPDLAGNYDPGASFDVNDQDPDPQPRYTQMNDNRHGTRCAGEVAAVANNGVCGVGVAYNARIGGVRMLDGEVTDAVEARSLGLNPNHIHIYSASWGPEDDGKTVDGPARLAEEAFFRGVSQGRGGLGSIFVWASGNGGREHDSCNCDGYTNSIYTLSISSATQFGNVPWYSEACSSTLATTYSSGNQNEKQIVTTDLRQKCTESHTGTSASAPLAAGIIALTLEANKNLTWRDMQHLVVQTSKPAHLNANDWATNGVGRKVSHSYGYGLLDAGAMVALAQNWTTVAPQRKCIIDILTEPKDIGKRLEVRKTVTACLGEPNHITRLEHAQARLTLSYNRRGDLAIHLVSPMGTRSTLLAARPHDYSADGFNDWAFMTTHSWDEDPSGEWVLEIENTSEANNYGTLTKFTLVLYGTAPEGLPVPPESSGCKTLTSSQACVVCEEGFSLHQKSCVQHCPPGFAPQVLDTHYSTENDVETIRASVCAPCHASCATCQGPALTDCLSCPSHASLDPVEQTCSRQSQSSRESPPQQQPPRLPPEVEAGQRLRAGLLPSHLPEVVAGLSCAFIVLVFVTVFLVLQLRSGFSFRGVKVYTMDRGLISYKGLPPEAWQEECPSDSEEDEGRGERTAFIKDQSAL
Sequence of Proprotein convertase subtilisin/kexin type 5 (Homo sapiens) (Q92824 whole entry): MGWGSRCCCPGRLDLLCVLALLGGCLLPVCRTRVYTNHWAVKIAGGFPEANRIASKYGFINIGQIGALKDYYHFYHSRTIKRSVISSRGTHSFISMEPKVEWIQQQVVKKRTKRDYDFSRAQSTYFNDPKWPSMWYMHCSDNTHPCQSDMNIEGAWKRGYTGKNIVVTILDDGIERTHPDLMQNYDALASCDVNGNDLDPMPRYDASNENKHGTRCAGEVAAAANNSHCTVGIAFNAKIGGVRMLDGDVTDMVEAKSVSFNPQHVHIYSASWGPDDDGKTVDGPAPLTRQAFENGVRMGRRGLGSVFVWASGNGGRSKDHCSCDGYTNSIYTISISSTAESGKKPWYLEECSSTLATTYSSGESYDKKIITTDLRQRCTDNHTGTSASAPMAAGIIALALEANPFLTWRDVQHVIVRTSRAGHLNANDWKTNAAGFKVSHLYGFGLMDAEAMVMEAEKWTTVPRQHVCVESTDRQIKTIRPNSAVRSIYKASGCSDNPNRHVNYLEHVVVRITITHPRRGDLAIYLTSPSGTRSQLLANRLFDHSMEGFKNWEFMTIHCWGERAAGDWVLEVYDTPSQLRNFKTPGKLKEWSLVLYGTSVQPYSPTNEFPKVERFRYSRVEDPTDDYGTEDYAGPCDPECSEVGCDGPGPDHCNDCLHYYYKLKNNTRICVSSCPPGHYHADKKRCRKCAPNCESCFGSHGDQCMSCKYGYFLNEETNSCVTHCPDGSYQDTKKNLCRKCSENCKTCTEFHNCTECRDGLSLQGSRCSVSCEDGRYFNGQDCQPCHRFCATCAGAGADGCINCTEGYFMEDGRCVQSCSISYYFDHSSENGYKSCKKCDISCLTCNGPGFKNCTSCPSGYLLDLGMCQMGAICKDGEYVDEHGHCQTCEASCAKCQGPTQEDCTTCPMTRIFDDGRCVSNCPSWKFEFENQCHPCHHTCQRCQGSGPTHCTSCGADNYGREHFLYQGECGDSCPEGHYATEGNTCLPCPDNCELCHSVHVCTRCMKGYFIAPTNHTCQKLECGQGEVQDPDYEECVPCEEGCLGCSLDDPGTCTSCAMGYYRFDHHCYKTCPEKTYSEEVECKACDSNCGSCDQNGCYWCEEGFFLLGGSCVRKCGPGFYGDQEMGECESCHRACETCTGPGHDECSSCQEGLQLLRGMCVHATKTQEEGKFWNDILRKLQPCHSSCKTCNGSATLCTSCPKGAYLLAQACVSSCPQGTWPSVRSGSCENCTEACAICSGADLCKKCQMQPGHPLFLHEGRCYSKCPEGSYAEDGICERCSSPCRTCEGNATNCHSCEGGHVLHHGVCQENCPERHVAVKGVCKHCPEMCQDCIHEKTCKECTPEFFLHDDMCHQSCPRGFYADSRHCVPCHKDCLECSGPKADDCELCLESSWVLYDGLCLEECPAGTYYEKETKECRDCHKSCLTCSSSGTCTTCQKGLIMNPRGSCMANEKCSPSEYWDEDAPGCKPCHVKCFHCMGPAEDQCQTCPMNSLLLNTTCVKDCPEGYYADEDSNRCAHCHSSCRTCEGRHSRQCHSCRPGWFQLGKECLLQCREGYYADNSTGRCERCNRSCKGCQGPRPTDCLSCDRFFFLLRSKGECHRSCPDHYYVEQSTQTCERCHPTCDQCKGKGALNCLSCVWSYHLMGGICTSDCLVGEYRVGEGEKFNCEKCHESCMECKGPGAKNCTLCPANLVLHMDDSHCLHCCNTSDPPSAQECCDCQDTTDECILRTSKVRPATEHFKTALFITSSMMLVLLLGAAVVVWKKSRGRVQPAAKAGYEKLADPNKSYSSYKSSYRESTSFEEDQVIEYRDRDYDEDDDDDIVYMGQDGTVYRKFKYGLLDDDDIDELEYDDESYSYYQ

Row | Compound | Ki (Furin [1]) | also measured
1 | CC(=O)N[C@@H](Cc1ccccc1)C(=O)N[C@@H](C)C(=O)N[C@@H](CCCNC(=N)N)C(=O)N[C@@H](CCCNC(=N)N)C(=O)N[C@@H](CCCNC(=N)N)C(=O)N[C@@H](CCCCN)C(=O)N[C@@H](CCCCN)C(=O)N[C@@H](CCCNC(=N)N)C(=O)N[C@H](C(N)=O)[C@@H](C)O | 14 nM | half-life [2]: 33.6 s
2 | CC(=O)N[C@@H](CCCNC(=N)N)C(=O)N[C@@H](C)C(=O)N[C@@H](CCCNC(=N)N)C(=O)N[C@@H](CCCNC(=N)N)C(=O)N[C@@H](CCCNC(=N)N)C(=O)N[C@@H](CCCCN)C(=O)N[C@@H](CCCCN)C(=O)N[C@@H](CCCNC(=N)N)C(=O)N[C@H](C(N)=O)[C@@H](C)O | 15 nM | inhibition [3]: inactive; inhibition [4]: Active; inhibition [5]: Active; t1/2 ([2]; mouse): 212 s
3 | CC(=O)N[C@@H](CCCNC(=N)N)C(=O)N[C@@H](C)C(=O)N[C@@H](CCCNC(=N)N)C(=O)N[C@@H](CCCNC(=N)N)C(=O)N[C@@H](CCCNC(=N)N)C(=O)N[C@@H](CCCCN)C(=O)N[C@@H](CCCCN)C(=O)NN(CCCNC(=N)N)CC(=O)N[C@@H](Cc1ccccc1)C(N)=O | 2500 nM | half-life [2]: 155 s
4 | CC(=O)N[C@@H](CCCNC(=N)N)C(=O)N[C@@H](C)C(=O)N[C@@H](Cc1ccccc1)C(=O)N[C@@H](CCCNC(=N)N)C(=O)N[C@@H](CCCNC(=N)N)C(=O)N[C@@H](CCCCN)C(=O)N[C@@H](CCCCN)C(=O)N[C@@H](CCCNC(=N)N)C(=O)N[C@H](C(N)=O)[C@@H](C)O | 29 nM | half-life [2]: 12.6 s
5 | CC(=O)N[C@@H](CCCNC(=N)N)C(=O)N[C@@H](Cc1ccccc1)C(=O)N[C@@H](CCCNC(=N)N)C(=O)N[C@@H](CCCNC(=N)N)C(=O)N[C@@H](CCCNC(=N)N)C(=O)N[C@@H](CCCCN)C(=O)N[C@@H](CCCCN)C(=O)N[C@@H](CCCNC(=N)N)C(=O)N[C@H](C(N)=O)[C@@H](C)O | 23 nM | half-life [2]: 57.6 s
6 | CC(=O)N[C@@H](CCCNC(=N)N)C(=O)N[C@@H](C)C(=O)N[C@@H](CCCNC(=N)N)C(=O)N[C@@H](CCCCN)C(=O)N[C@@H](CCCNC(=N)N)C(=O)N[C@@H](CCCCN)C(=O)N[C@@H](CCCCN)C(=O)N[C@@H](CCCNC(=N)N)C(=O)N[C@H](C(N)=O)[C@@H](C)O | 7 nM | Ratio Ki (Furin [6]): 2
7 | CC(=O)N[C@@H](CCCNC(=N)N)C(=O)N[C@@H](C)C(=O)N[C@@H](CCCNC(=N)N)C(=O)N[C@@H](CC(N)=O)C(=O)N[C@@H](CCCNC(=N)N)C(=O)N[C@@H](CCCCN)C(=O)N[C@@H](CCCCN)C(=O)N[C@@H](CCCNC(=N)N)C(=O)N[C@H](C(N)=O)[C@@H](C)O | 18 nM | inhibition [3]: inactive; inhibition [4]: Active; inhibition [5]: Active
8 | CC(=O)N[C@@H](CCCNC(=N)N)C(=O)N[C@@H](C)C(=O)N[C@@H](CCC(N)=O)C(=O)N[C@@H](CCCNC(=N)N)C(=O)N[C@@H](CCCNC(=N)N)C(=O)N[C@@H](CCCCN)C(=O)N[C@@H](CCCCN)C(=O)N[C@@H](CCCNC(=N)N)C(=O)N[C@H](C(N)=O)[C@@H](C)O | 20 nM | –
9 | CC[C@H](C)[C@H](NC(=O)[C@H](CCCNC(=N)N)NC(C)=O)C(=O)N[C@@H](CCCNC(=N)N)C(=O)N[C@@H](CCCNC(=N)N)C(=O)N[C@@H](CCCNC(=N)N)C(=O)N[C@@H](CCCCN)C(=O)N[C@@H](CCCCN)C(=O)N[C@@H](CCCNC(=N)N)C(=O)N[C@H](C(N)=O)[C@@H](C)O | 20 nM | –
10 | CC(=O)N[C@@H](CCCNC(=N)N)C(=O)N[C@@H](C)C(=O)N1CCC[C@H]1C(=O)N[C@@H](CCCNC(=N)N)C(=O)N[C@@H](CCCNC(=N)N)C(=O)N[C@@H](CCCCN)C(=O)N[C@@H](CCCCN)C(=O)N[C@@H](CCCNC(=N)N)C(=O)N[C@H](C(N)=O)[C@@H](C)O | 21 nM | –
11 | CC(=O)N[C@@H](CCCNC(=N)N)C(=O)N[C@@H](C)C(=O)N[C@@H](CCCNC(=N)N)C(=O)N[C@@H](Cc1ccccc1)C(=O)N[C@@H](CCCNC(=N)N)C(=O)N[C@@H](CCCCN)C(=O)N[C@@H](CCCCN)C(=O)N[C@@H](CCCNC(=N)N)C(=O)N[C@H](C(N)=O)[C@@H](C)O | 21 nM | inhibition [3]: inactive; inhibition [4]: Active; inhibition [5]: Active; half-life [2]: 19.2 s
12 | CC[C@H](C)[C@H](NC(=O)[C@H](CCCNC(=N)N)NC(=O)[C@H](C)NC(=O)[C@@H](NC(C)=O)C(C)C)C(=O)N[C@@H](CCCNC(=N)N)C(=O)N[C@@H](CCCCN)C(=O)N[C@@H](CCCCN)C(=O)N[C@@H](CCCNC(=N)N)C(=O)N[C@H](C(N)=O)[C@@H](C)O (Ac-VARIRKKRT-NH2) | 10 nM | –
13 | CC[C@H](C)[C@H](NC(=O)[C@H](CCCNC(=N)N)NC(=O)[C@H](C)NC(=O)[C@H](CO)NC(C)=O)C(=O)N[C@@H](CCCNC(=N)N)C(=O)N[C@@H](CCCCN)C(=O)N[C@@H](CCCCN)C(=O)N[C@@H](CCCNC(=N)N)C(=O)N[C@H](C(N)=O)[C@@H](C)O (Ac-SARIRKKRT-NH2) | 8 nM | –
14 | CC[C@H](NC(=O)[C@H](CCCNC(=N)N)NC(=O)[C@H](C)NC(=O)[C@H](CO)NC(C)=O)C(=O)N[C@@H](CCCNC(=N)N)C(=O)N[C@@H](CCCCN)C(=O)N[C@@H](CCCCN)C(=O)N[C@@H](CCCNC(=N)N)C(=O)N[C@H](C(N)=O)[C@@H](C)O | 11 nM | –
15 | CC[C@H](NC(=O)[C@H](CCCNC(=N)N)NC(=O)[C@H](C)NC(=O)[C@H](CCCNC(=N)N)NC(C)=O)C(=O)N[C@@H](CCCNC(=N)N)C(=O)N[C@@H](CCCCN)C(=O)N[C@@H](CCCCN)C(=O)N[C@@H](CCCNC(=N)N)C(=O)N[C@H](C(N)=O)[C@@H](C)O | 11 nM | –
16 | CC(=O)N[C@@H](CCCCN)C(=O)N[C@@H](C)C(=O)N[C@@H](CCCNC(=N)N)C(=O)N[C@@H](CCCNC(=N)N)C(=O)N[C@@H](CCCNC(=N)N)C(=O)N[C@@H](CCCCN)C(=O)N[C@@H](CCCCN)C(=O)N[C@@H](CCCNC(=N)N)C(=O)N[C@H](C(N)=O)[C@@H](C)O | 13 nM | –
17 | CC(=O)N[C@@H](CCCNC(=N)N)C(=O)N[C@@H](C)C(=O)N[C@@H](CCCNC(=N)N)C(=O)N[C@H]1CCCCNC(=O)[C@H](CCCNC(=N)N)NC(=O)[C@H](CCCCN)NC(=O)[C@H](CCCCN)NC(=O)[C@H](CCCNC(=N)N)NC(=O)[C@H]([C@@H](C)O)NC1=O (Ac-RARKTRKKR; lactam 4-C) | 2500 nM | –
18 | CC(=O)N[C@@H](CCCNC(=N)N)C(=O)N[C@@H](C)C(=O)N[C@@H](CC(=O)O)C(=O)N[C@@H](CCCNC(=N)N)C(=O)N[C@@H](CCCNC(=N)N)C(=O)N[C@@H](CCCCN)C(=O)N[C@@H](CCCCN)C(=O)N[C@@H](CCCNC(=N)N)C(=O)N[C@H](C(N)=O)[C@@H](C)O | 270 nM | –
19 | CC(=O)N[C@@H](CCCNC(=N)N)C(=O)N[C@@H](CC(=O)O)C(=O)N[C@@H](CCCNC(=N)N)C(=O)N[C@@H](CCCNC(=N)N)C(=O)N[C@@H](CCCNC(=N)N)C(=O)N[C@@H](CCCCN)C(=O)N[C@@H](CCCCN)C(=O)N[C@@H](CCCNC(=N)N)C(=O)N[C@H](C(N)=O)[C@@H](C)O | 33 nM | –

Reference: ChEMBL document CHEMBL4680371, “Design and Structure-Activity Relationship of a Potent Furin Inhibitor Derived from Influenza Hemagglutinin” (ACS Med Chem Lett, 2021)
